# Screening results from PubChem.
# UCH37 inh – human UCH37 deubiquitinating enzyme inhibition. 0.33% of 330,000 active. Q9Y5K5. purified proteasome/UCH37, Ub-AMC cleavage fluorescence. inhibition, % (concentration not given with the values). AID 588478;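 active means mean inhibition over replicate wells above about 20%, limit read from the data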;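 further: 0% = compound-free wells with enzyme and 100% = wells lacking proteasome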
#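 Schedule: 30 min plus 25 min, room temperature / Material: human UCH37 within purified proteasomes / Technique: AMC fluorescence intensity at 355/460 nm / Buffer or medium: pH 7.4 Tris-HCl (50 mM) with ovalbumin, ATP-MgCl2, DTT / Controls: wells without proteasome as full block, compound-free enzyme plus substrate as uninhibited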
# HKDC1 inh – HKDC1 (human) hexokinase inhibition | 0.16% of 340,000 active | recombinant HKDC1, G6PDH/diaphorase resazurin coupled fluorescence | Q2TB90 | inhibition, % at 20 µM;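 active means inhibition above about 35% when tested at 20 µM, limit read from the data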;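 further: plate controls were DMSO wells with enzyme for no effect and DMSO wells lacking enzyme for full effect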
# Target sequence (Q2TB90 whole entry, looked up): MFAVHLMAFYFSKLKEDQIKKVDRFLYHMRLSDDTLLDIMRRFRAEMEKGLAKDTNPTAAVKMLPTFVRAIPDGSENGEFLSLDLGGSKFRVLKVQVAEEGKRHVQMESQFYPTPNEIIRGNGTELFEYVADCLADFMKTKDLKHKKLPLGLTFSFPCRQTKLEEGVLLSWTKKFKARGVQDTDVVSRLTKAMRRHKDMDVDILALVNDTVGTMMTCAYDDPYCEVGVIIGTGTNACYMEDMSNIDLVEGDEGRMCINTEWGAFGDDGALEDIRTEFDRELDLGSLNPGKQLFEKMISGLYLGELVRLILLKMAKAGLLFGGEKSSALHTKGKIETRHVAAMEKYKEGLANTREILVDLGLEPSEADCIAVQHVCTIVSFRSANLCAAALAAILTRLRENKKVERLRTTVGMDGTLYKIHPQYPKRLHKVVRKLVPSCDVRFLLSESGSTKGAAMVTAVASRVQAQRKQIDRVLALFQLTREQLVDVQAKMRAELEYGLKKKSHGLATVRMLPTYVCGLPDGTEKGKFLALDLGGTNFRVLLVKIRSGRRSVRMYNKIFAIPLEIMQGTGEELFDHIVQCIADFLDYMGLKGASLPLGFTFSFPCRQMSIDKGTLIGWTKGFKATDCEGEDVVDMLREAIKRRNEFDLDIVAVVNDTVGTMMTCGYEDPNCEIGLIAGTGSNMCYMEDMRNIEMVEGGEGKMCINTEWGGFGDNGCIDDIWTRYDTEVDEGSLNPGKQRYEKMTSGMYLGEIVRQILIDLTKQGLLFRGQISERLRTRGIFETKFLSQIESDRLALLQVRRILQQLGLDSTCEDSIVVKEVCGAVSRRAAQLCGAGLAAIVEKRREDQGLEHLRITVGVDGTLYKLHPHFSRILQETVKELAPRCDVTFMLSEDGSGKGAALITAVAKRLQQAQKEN
#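 Assay system: in-house recombinant HK5 (HKDC1) enzyme. Input: HKDC1 at 5 µg/mL. Medium: Tris pH 8.0 buffer with MgCl2, Tween-20, BSA, BME. Dosing: single 20 µM dose. Schedule: 90 min reaction incubation at room temperature, dark. Signal: resazurin-to-resorufin fluorescence via G6PDH and diaphorase coupling, 525/613 nm. Controls: DMSO-enzyme wells negative, buffer-substituted wells positive.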
# PfG6PD inh – PfG6PD (Plasmodium falciparum) enzyme inhibition; PfGluPho enzyme, NADPH resazurin-diaphorase fluorescence; 0.78% of 350,000 active; inhibition, % at 20 µM; AID 504690;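 active means inhibition reaching at least a set limit at 20 µM in the primary screen, cut at about 59% in these data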;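 further: 0% = DMSO wells with substrate and 100% = DMSO wells lacking glucose-6-phosphate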
# aDG glyco up – increases alpha dystroglycan glycosylation. Pro5-aDG cells, alpha-DG glycosylation AlphaScreen (IIH6); 0% Pro5, 100% B10-LARGE cell signal. activation, % at 10 µM. 0.22% of 360,000 active;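 active means activation of at least 8% versus controls, or a plate z-score of at least 8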;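 further: Pro5 are CHO cells carrying HIG-tagged alpha-DG that lacks glycosylation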
# B2AR ag – human beta-2 adrenergic receptor agonism by FAP. P07550. Am2.2-beta2AR cells, FAP receptor internalization, flow cytometry. response, % (test concentration not listed). 0.43% of 340,000 active. AID 504454;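 active means response above a set limit, near 3 SD of response in nonfluorescent compounds, cut at about 42% in these data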
# Cardio protect – protects H9c2 cardiomyocytes from peroxide injury | AID 588492 | 0.63% of 360,000 active | protection from H2O2 cell death, % at 20 µM | H2O2 injury protection, ATPLite, 2 h;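 active means compounds giving at least 50% protection of heart cells from peroxide-induced death in the single-dose screen, raw or plate-pattern-corrected value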;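 further: 0% = DMSO wells with peroxide and 100% = DMSO wells without peroxide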
# Beta2AR ag CP1 – activates human beta-2 adrenergic receptor | shares compounds with B2AR ag | Am2.2-beta2AR cells, FAP surface receptor, flow cytometry; active compounds read low | percent response (surface receptor), % at 10 µM | 25% of 1,100 active | AID 540358;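 active means surface receptor percent response at or below 58%, roughly 3 SD from nonfluorescent compounds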
# FAP fluor counter – flagged in Am2.2 fluorescence counterscreen for beta-2AR agonists; shares compounds with B2AR ag; Am2.2 cells, FAP fluorogen flow cytometry; active compounds read low; calls only at 10 µM; 1,100 tested, under 10 active;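 active means percent response below a set limit in fluorescence channel 1 and below 50% in channel 8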
# PfGluPho conf – confirmation of Plasmodium falciparum G6PD inhibitors. shares compounds with PfG6PD inh. recombinant PfGluPho, NADPH-diaphorase-resazurin fluorescence. inhibition, % at 20 µM. 34% of 2,400 active. AID 504753;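 active means inhibition of at least 50% at 20 µM in any single replicate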;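 further: 0% = DMSO with substrate and 100% = DMSO lacking glucose-6-phosphate substrate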
# Diaph ctr 10uM – diaphorase inhibition or oxidation at 10 uM NADPH; shares compounds with PfG6PD inh; diaphorase-coupled resazurin reduction, fluorescence, NADPH 10 uM; inhibition, % at 20 µM; 39% of 820 active; AID 504862;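 active means average inhibition reaching 50% or more with the compound at 20 µM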;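 further: resorufin red fluorescence formed as diaphorase reduces resazurin using NADPH; 0% = DMSO with enzyme and 100% = DMSO without enzyme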
# Diaph ctr 30uM – diaphorase inhibition or oxidation at 30 uM NADPH | inhibition, % at 20 µM | shares compounds with PfG6PD inh | Diaphorase/resazurin coupled assay, resorufin fluorescence | 29% of 820 active;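 active means inhibition averaging 50% or more, tested at 20 µM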;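 further: 0% = DMSO with enzyme and 100% = DMSO wells lacking diaphorase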
# UCH37 confirm – reconfirmed inhibitor of human deubiquitinase UCH37; shares compounds with UCH37 inh; Proteasome-bound UCH37, Ub-AMC cleavage fluorescence; inhibition, % at 20 µM; 27% of 480 active;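 active means average inhibition over replicates above about 50%, so the earlier screening hit is confirmed, limit read from the data; inactive means the rest, counted as false positives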;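 further: based on cleavage rate fitted by regression over a 30 min kinetic read; 0% = proteasome plus Ub-AMC and 100% = Ub-AMC without proteasome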
# aDG glyco conf – confirmation of alpha dystroglycan glycosylation activators. shares compounds with aDG glyco up. activation, % at 10 µM (by protocol). Pro5-aDG cells, alpha-DG glycosylation, IIH6 AlphaLISA; scaled to LARGE-overexpressing B10 cells as 100%. 17% of 600 active. AID 651671;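 active means activation of at least 7% in one or more replicates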;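 further: cells exposed to compound for two days before detection; 0% = DMSO-treated Pro5 cells and 100% = DMSO-treated B10-LARGE cells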
# Numbers without * were called inactive; i = inactive; . = no result given. This is a sample that favours compounds with a hit; in the whole collection about 2.1% have one here.
SMILES,UCH37 inh,HKDC1 inh,PfG6PD inh,aDG glyco up,B2AR ag,Cardio protect,Beta2AR ag CP1,FAP fluor counter,PfGluPho conf,others
COc1ccc(-c2csc(NC(=O)CSc3ncn[nH]3)n2)cc1OC,3,0,7,0,5,0,.,.,.,
CC(C)(C)c1cc(C(c2cccnc2)N2CCN(CCO)CC2)cc(C(C)(C)C)c1O (stereo not drawn),4,13,49,0,62*,-18,57*,i,.,
C=CCN1C(=O)c2oc3ccccc3c(=O)c2C1c1ccc(O)c(OC)c1 (stereo not drawn),4,-4,4,0,-14,2,123,i,.,
Cn1c(=N)n(CC(=O)c2ccc(Br)cc2)c2ccccc21,8,-3,29,4.8*,43*,-16,16*,i,.,aDG glyco conf=6.1*
Cc1ccc(C)c(-n2sc3ccc(F)cc3c2=O)c1,4,4,115*,1,4,-38,.,.,107*,Diaph ctr 10uM=-25;Diaph ctr 30uM=-27
NC(=S)NNc1cc(Cl)cc(Cl)c1,2,-3,71*,0,-8,10,.,.,14,
N#Cc1c(N2CCCC2)nc(N)c2c(N)nc(N3CCCC3)cc12,31*,20,107*,0,46*,2,83,i,29,UCH37 confirm=1
Cc1ncc(CN2CCCC(C(=O)Nc3ccc(-c4cccc(F)c4)cc3)C2)cn1 (stereo not drawn),-1,0,24,0,91*,-1,21*,i,.,
COc1cccc(C(=O)Nc2nnc(S(=O)(=O)N3CCCC3)s2)c1,3,0,93*,0,3,9,.,.,71*,Diaph ctr 10uM=58*;Diaph ctr 30uM=51*
C=CCc1cccc(C=NNC(=O)CNc2ccccc2)c1O,-5,.,.,.,.,.,.,.,.,
O=C(/C=C/c1ccc(NC(=O)c2ccccc2-c2ccccc2C(=O)O)cc1)c1ccccc1,-12,22,-22,0,19,-2,.,.,.,
COc1ccc([C@H]2/C=C\CN(C(=O)c3ccc(C)cc3)[C@@H](C)C(=O)N2Cc2ccc(F)cc2)cc1,3,1,19,0,15,5,106,i,.,
COC(=O)NN=Cc1ccccc1OC/C=C/c1ccccc1,1,.,.,.,.,.,.,.,.,
O=C(c1cc(-c2ccc(Cl)cc2)n(-c2cc(Cl)ccc2Cl)n1)N1CCOCC1,3,2,78*,0,62*,-5,129,i,35,
CS(=O)c1ccccc1O (stereo not drawn),2,1,1,0,7,0,.,.,.,
NC(=NOCc1ccccc1)c1nonc1N,6,.,.,.,.,.,.,.,.,
Cn1c(O)c(N=Nc2ccccc2)c2ccccc21,2,2,17,0,-8,-2,.,.,.,
Cc1cc(NN=Cc2ccc(O)cc2O)nc(-c2ccccc2O)n1,-13,.,.,.,.,.,.,.,.,
COCC(=O)NN=Cc1cccc(OC)c1OC/C=C/c1ccccc1,1,.,.,.,.,.,.,.,.,
O=[N+]([O-])c1cccnc1N1CCC(c2cc(-c3ccc(Cl)cc3Cl)n[nH]2)CC1,4,1,17,0,13,-19,.,.,.,
Cn1c(=O)c2c(ncn2Cc2ccc(Cl)cc2)n(C)c1=O,3,-9,9,1,4,1,.,.,.,
CCC(C)(C)c1ccc(OCCCC[n+]2cccc(C)c2C)c(C(C)(C)CC)c1,38*,-3,1,0,56*,-15,88,i,.,UCH37 confirm=59*
CCCCn1c(C)cc(/C=C(\C#N)C(=O)O)c1C,13,-6,-24,0,-1,-6,.,.,.,
CC1(C)Cc2c(c(-c3ccco3)nc3sc4c(NCCCO)ncnc4c23)CO1,-122,14,60*,0,111*,24,26*,i,9,
O=C1N=C(N2CCCC2)S/C1=C\c1cn[nH]c1-c1ccccc1,5,.,.,.,.,.,.,.,.,
SMILES,UCH37 inh,HKDC1 inh,PfG6PD inh,aDG glyco up,B2AR ag,Cardio protect,Beta2AR ag CP1,FAP fluor counter,PfGluPho conf,others
COc1cccc(CNc2nc(-c3cccnc3)nc3ccccc23)c1,-1,6,5,0,-1,2,156,i,.,
CCCCN(C)CCNC(=O)c1cc(-c2cccnc2)nc2ccc(S(=O)(=O)N3CCC(C)CC3)cc12,5,-15,-14,5.4*,46*,-15,98,i,.,aDG glyco conf=4.2*
Clc1ccc(-c2ccc(C=NNc3cc(N4CCOCC4)nc(N4CCOCC4)n3)o2)cc1,-22,.,.,.,.,.,.,.,.,
Cc1ccc(NC(=O)c2cc(N3C(=O)C=CC3=O)ccc2Cl)cc1C,1,14,77*,0,79*,-16,101,i,81*,Diaph ctr 10uM=0;Diaph ctr 30uM=-8
COc1ccc(C=NN2CCN(c3ccccc3OC)CC2)cc1OC,2,.,.,.,.,.,.,.,.,
ON=C(C[n+]1ccccc1)c1ccc(Br)cc1,1,.,.,.,.,.,.,.,.,
O=c1c(Cl)c(NN=Cc2ccc(Cl)cc2)cnn1-c1ccccc1,-53,.,.,.,.,.,.,.,.,
CCCC(=O)Nc1sc2c(c1C#N)CCCC2,0,-2,5,0,-18,3,.,.,.,
c1cc2c3c(cccc3c1)-c1cnccc1-2,-34,-2,65*,0,-7,-2,.,.,32,
Cc1ccc(NC(=O)c2cc(N3C(=O)C=CC3=O)ccc2N2CCOCC2)cc1,-1,-8,80*,-1,123*,-31,42*,i,96*,Diaph ctr 10uM=5;Diaph ctr 30uM=-16
CC(=NNC(=O)Cc1cccn1C)c1ccccc1,2,.,.,.,.,.,.,.,.,
